{"data": "Results gathered from unrelated publications", "technique": "competition with immobilised ligand", "RPS6KA1 C-terminal kinase domain": "Ribosomal protein S6 kinase alpha-1, C-terminal kinase domain (RPS6KA1, Homo sapiens, UniProt Q15418)", "RPS6KA1 N-terminal kinase domain": "Ribosomal protein S6 kinase alpha-1, N-terminal kinase domain (RPS6KA1, Homo sapiens, UniProt Q15418)", "note": "Each line is one published result; the experiments were not run side by side."}
{"SMILES": "COc1cnc(Nc2cccc(S(N)(=O)=O)c2)nc1N1CCN(c2ccccc2)CC1", "target": "RPS6KA1 C-terminal kinase domain", "test": "binding", "setting": "1 µM", "remaining binding": "83%"}
{"SMILES": "CN(c1nccc(-c2cnn3ncccc23)n1)C1CC1", "target": "RPS6KA1 N-terminal kinase domain", "test": "binding", "setting": "1 µM", "remaining binding": "100%"}
{"SMILES": "CCS(=O)(=O)c1cc2cc(C[C@@](O)(CC(C)(C)c3ccc(F)cc3C(N)=O)C(F)(F)F)[nH]c2cn1", "target": "RPS6KA1 N-terminal kinase domain", "test": "cell-free assay", "setting": "1 µM", "remaining binding": "100%"}
{"SMILES": "O=C(NCC1CCOCC1)c1n[nH]cc1NC(=O)c1c(F)cccc1F", "target": "RPS6KA1 C-terminal kinase domain", "test": "binding", "setting": "1 µM", "remaining binding": "93%"}
{"SMILES": "CCN1CCN(Cc2ccc(C(=O)Nc3ccc(C)c(Oc4ccc5c(c4)CC(=O)N5)c3)cc2C(F)(F)F)CC1", "target": "RPS6KA1 C-terminal kinase domain", "test": "binding", "setting": "1 µM", "remaining binding": "95%"}
{"SMILES": "O=C(N1CCS(=O)(=O)CC1)N1C[C@H](c2ccc(OC(F)(F)F)cc2)C[C@H](c2nc(C3CC3)no2)C1", "target": "RPS6KA1 C-terminal kinase domain", "test": "cell-free assay", "setting": "1 µM", "remaining binding": "100%"}
{"SMILES": "O=C(c1ccc(Nc2ncc(Cl)c(-c3ccc(Cl)s3)n2)cc1)N1CCC(N2CCCC2)CC1", "target": "RPS6KA1 N-terminal kinase domain", "test": "binding", "setting": "1 µM", "remaining binding": "53%"}
{"SMILES": "c1cncc(-c2cccc(Nc3nccc(NC4CCCCC4)n3)c2)c1", "target": "RPS6KA1 C-terminal kinase domain", "test": "binding", "setting": "10 µM", "remaining binding": "99%"}
{"SMILES": "O=C(NS(=O)(=O)c1ccc(NCC2CCOCC2)c([N+](=O)[O-])c1)c1ccc(N2CCN(Cc3ccc(C(F)(F)F)cc3-c3ccc(Cl)cc3)CC2)cc1Oc1cnc2[nH]ccc2c1", "target": "RPS6KA1 N-terminal kinase domain", "test": "cell-free assay", "setting": "1 µM", "remaining binding": "95%"}
{"SMILES": "Cc1cnn2ncc(-c3ccnc(N(C)C)n3)c2c1", "target": "RPS6KA1 N-terminal kinase domain", "test": "binding", "setting": "1 µM", "remaining binding": "100%"}
{"SMILES": "C[C@@H](c1ccc(-n2cnc3c(N)ncnc32)cc1)N1CCc2nn(C)c(Cc3ccccc3)c2C1=O", "target": "RPS6KA1 N-terminal kinase domain", "test": "binding", "setting": "0.1 µM", "remaining binding": "96%"}
{"SMILES": "O=C(c1ccc(Nc2nccc(-c3cc4ccccc4s3)n2)cc1)N1CCC(N2CCCC2)CC1", "target": "RPS6KA1 C-terminal kinase domain", "test": "binding", "setting": "1 µM", "remaining binding": "60%"}
{"SMILES": "N[C@H]1CCN(c2nccc(-c3cnn4ncccc34)n2)C1", "target": "RPS6KA1 N-terminal kinase domain", "test": "binding", "setting": "1 µM", "remaining binding": "100%"}
{"SMILES": "O=C(NCCCN1CCOCC1)c1ccc(Nc2ncc(Cl)c(-c3ccc(Cl)s3)n2)cc1", "target": "RPS6KA1 C-terminal kinase domain", "test": "binding", "setting": "1 µM", "remaining binding": "72%"}
{"SMILES": "O=C(NCc1ncc(C(F)(F)F)cc1Cl)c1ccc2c(c1)C1(CCS(=O)(=O)CC1)[C@H](C1CC1)N2S(=O)(=O)c1ccc(F)cc1", "target": "RPS6KA1 C-terminal kinase domain", "test": "cell-free assay", "setting": "1 µM", "remaining binding": "99%"}
{"SMILES": "O=C(NCCCN1CCOCC1)c1ccc(Nc2nccc(-c3cc4ccccc4s3)n2)cc1", "target": "RPS6KA1 N-terminal kinase domain", "test": "binding", "setting": "1 µM", "remaining binding": "87%"}
{"SMILES": "O=C(Nc1cccnn1)N1CC(C/C=C/c2cncc(Oc3ccc(C(F)(F)F)cn3)n2)C1", "target": "RPS6KA1 C-terminal kinase domain", "test": "cell-free assay", "setting": "1 µM", "remaining binding": "92%"}
{"SMILES": "CC1CCCN1c1nccc(-c2cnn3ncccc23)n1 (stereo not drawn)", "target": "RPS6KA1 N-terminal kinase domain", "test": "binding", "setting": "1 µM", "remaining binding": "100%"}
{"SMILES": "O=C(c1ccc(Nc2ncc(Cl)c(-c3cc4ccccc4s3)n2)cc1)N1CCC(N2CCCC2)CC1", "target": "RPS6KA1 N-terminal kinase domain", "test": "binding", "setting": "1 µM", "remaining binding": "63%"}
{"SMILES": "Nc1ncc2c(n1)-c1c([nH]c3ccc(C#CC4CC4)cc13)CCCC2", "target": "RPS6KA1 N-terminal kinase domain", "test": "binding", "setting": "1 µM", "remaining binding": "90%"}
{"SMILES": "O=C(Nc1c[nH]nc1C(=O)NC1CCNCC1)c1cc(F)cc(F)c1", "target": "RPS6KA1 C-terminal kinase domain", "test": "binding", "setting": "1 µM", "remaining binding": "100%"}
{"SMILES": "C=CC(=O)N1CCC(C(=O)NCC(=O)N2CCN(c3nc(-c4cnc(N)nc4C(F)F)nc(N4CCOCC4)n3)CC2)CC1", "target": "RPS6KA1 C-terminal kinase domain", "test": "binding", "setting": "1 µM", "remaining binding": "100%"}
{"SMILES": "C[C@@H]1CCN(c2nccc(-c3cnn4ncccc34)n2)C1", "target": "RPS6KA1 C-terminal kinase domain", "test": "binding", "setting": "1 µM", "remaining binding": "47%"}
{"SMILES": "CN(C)c1ncnc(-c2ccc3nc(Nc4cc(CN5CCN(C(=O)CC(F)(F)F)CC5)ccn4)[nH]c3c2)c1Cl", "target": "RPS6KA1 C-terminal kinase domain", "test": "cell-free assay", "setting": "1 µM", "remaining binding": "98%"}
{"SMILES": "F[C@@H]1CCN(c2nccc(-c3cnn4ncccc34)n2)C1", "target": "RPS6KA1 N-terminal kinase domain", "test": "binding", "setting": "1 µM", "remaining binding": "100%"}
{"SMILES": "CC(C)CC(=O)N1CCc2nc(-c3ccc(Br)cc3)nc(N(C)Cc3ccccc3)c2C1", "target": "RPS6KA1 N-terminal kinase domain", "test": "cell-free assay", "setting": "0.1 µM", "remaining binding": "93%"}
{"SMILES": "FC(F)(F)Oc1cccc(-c2cnc3ccc(-c4ccncc4)nn23)c1", "target": "RPS6KA1 C-terminal kinase domain", "test": "binding", "setting": "5 µM", "remaining binding": "41%"}
{"SMILES": "COc1ncc2cc3ccccc3nc2c1C#N", "target": "RPS6KA1 C-terminal kinase domain", "test": "cell-free assay", "setting": "5 µM", "remaining binding": "49%"}
{"SMILES": "CNC(=O)[C@@H]1CC[C@@H](n2c(-c3ccc4cnccc4c3)nc3ccc(C(=O)NCc4cccc(C(N)=O)c4)cc32)C1", "target": "RPS6KA1 N-terminal kinase domain", "test": "binding", "setting": "1 µM", "remaining binding": "100%"}
{"SMILES": "CN(CCCC(F)(F)F)c1nccc(-c2cnn3ncccc23)n1", "target": "RPS6KA1 N-terminal kinase domain", "test": "binding", "setting": "1 µM", "remaining binding": "100%"}
{"SMILES": "COc1cnc(Nc2cccc(S(N)(=O)=O)c2)nc1N1CCN(c2ccccc2)C(=O)C1", "target": "RPS6KA1 N-terminal kinase domain", "test": "binding", "setting": "1 µM", "remaining binding": "100%"}
{"SMILES": "CN(C)c1ncc(F)c(-c2cnn3ncccc23)n1", "target": "RPS6KA1 N-terminal kinase domain", "test": "binding", "setting": "1 µM", "remaining binding": "100%"}
{"SMILES": "CO[C@@H](C)c1c(Nc2ccc([C@@H](N(C)C(=O)C3CCS(=O)(=O)CC3)C(F)(F)F)cc2)cnc2cc(Cl)nn12", "target": "RPS6KA1 C-terminal kinase domain", "test": "cell-free assay", "setting": "1 µM", "remaining binding": "99%"}
